Most compounds without a hit are left out; they make up all but 3.3% or so of the library.
SIAE inh: inhibitors of human sialic acid acetylesterase SIAE; 0.69% of 370,000 active; AID 1053197; Q9HAT2; inhibition, % at 9.66 µM; SIAE FP-Rh probe binding, fluorescence polarization;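 active means inhibition above a cutoff: mean of compounds within the control limits plus 3 SD of those, cut at about 17% in these data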;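 further: 0% = plate median of compound wells and 100% = probe without SIAE protein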
Target sequence (Q9HAT2 whole entry, looked up): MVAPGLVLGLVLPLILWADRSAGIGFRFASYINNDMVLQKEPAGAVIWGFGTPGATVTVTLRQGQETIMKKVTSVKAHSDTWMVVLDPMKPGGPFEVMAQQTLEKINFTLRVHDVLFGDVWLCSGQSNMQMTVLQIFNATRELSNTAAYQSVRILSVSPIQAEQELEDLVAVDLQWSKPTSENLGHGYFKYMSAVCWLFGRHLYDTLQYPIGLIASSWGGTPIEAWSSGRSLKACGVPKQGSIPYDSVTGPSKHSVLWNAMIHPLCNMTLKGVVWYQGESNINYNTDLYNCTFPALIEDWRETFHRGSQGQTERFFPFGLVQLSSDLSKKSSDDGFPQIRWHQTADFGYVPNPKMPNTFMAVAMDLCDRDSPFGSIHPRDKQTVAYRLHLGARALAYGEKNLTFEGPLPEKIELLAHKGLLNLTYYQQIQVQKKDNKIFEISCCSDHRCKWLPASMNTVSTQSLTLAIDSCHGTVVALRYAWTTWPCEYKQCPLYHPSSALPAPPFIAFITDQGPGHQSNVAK
rCAG binder: binds r(CAG) RNA repeats. 1.3% of 370,000 active. r(CAG) RNA repeat, TO-PRO-1 dye displacement fluorescence. inhibition, % at 3 µM;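 active means inhibition above the plate cutoff, the mean of all test compounds on that plate plus 3 SD, cut at about 35% in these data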;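 further: 0% = DMSO alone and 100% = 100 µM mitoxantrone as full dye displacement; higher means more dye released from RNA so lower well fluorescence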
HTRA1 inhibitor: HTRA1 (human) protease inhibition; Q92743; recombinant HTRA1, FP-rhodamine activity-based probe, fluorescence polarization; inhibition, % at 5.96 µM; 0.5% of 340,000 active; in the data active means inhibition above about 36%;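 further: 0% = enzyme with DMSO and 100% = wells lacking enzyme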
PRMT1 FP inh: blocks human protein arginine methyltransferase 1. Q99873. recombinant PRMT1, activity-based probe fluorescence polarization. inhibition, % at 2.79 µM. 1.3% of 370,000 active. AID 652257;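 active means inhibition above about 21% made by adding two undisclosed values, limit read from the data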
mABHD4 FP: inhibits mouse alpha/beta hydrolase domain 4; Q8VD66; purified mABHD4, FP-Rh probe fluorescence polarization; inhibition, % at 8.92 µM; 0.54% of 370,000 active; AID 720543;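 active means inhibition exceeding the mean over every tested compound plus 3 SD, cut at about 30% in these data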;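 further: 0% = plate median of compound wells and 100% = S159A mutant with DMSO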
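System: mouse ABHD4 enzyme, wild type / Medium: HEPES pH 7.0, NaCl, Pluronic buffer / Reagent: FP-Rh activity-based fluorescent probe / Control set: S159A mutant high control, sample median low control / Detection: fluorescence polarization with parallel and perpendicular emission, 525/598 nm / Schedule: 45 min + 60 min at 25 °C / Compound dosing: 8.92 µM, single dose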
rCAG bind conf: r(CAG) RNA repeat binding, confirmation. shares compounds with rCAG binder. TO-PRO-1 dye displacement fluorescence. inhibition, % at 3 µM. 70% of 4,300 active;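 active means inhibition above a per-plate cutoff, the mean inhibition of sample wells plus 3 SD, cut at about 35% in these data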;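 further: loss of TO-PRO-1 fluorescence as compound displaces dye from 1x1 AA loop RNA; 0% = DMSO only wells and 100% = 100 µM mitoxantrone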
dCAG dye counter: counter-screen for rCAG RNA binders: DNA CAG dye complex inhibitors. d(CAG) DNA oligo TO-PRO-1 dye displacement, fluorescence. shares compounds with rCAG binder. inhibition, % at 3 µM. 94% of 4,300 active;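 active means inhibition above its plate's cutoff, the mean test-well inhibition plus 3 SD, cut at about 4.8% in these data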;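 further: 0% = DNA dye mix with DMSO and 100% = 100 µM mitoxantrone; hits displace the dye from DNA and so lower well fluorescence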
DNA CAG DR: counter-screen for rCAG binders: inhibitors of DNA CAG TO-PRO-1 complex; IC50, µM; AID 686960; shares compounds with rCAG binder; DNA CAG/GTC duplex TO-PRO-1 dye displacement fluorescence; 20% of 250 active; in the data active means IC50 below about 10 µM
Numbers without * were called inactive; i = inactive; nt = not tested or not shown.

SMILES	SIAE inh	rCAG binder	HTRA1 inhibitor	PRMT1 FP inh	mABHD4 FP	rCAG bind conf	dCAG dye counter	others
CC(Nc1nc(=S)nc(Nc2ccc(F)cc2)[nH]1)c1ccccc1 (stereo unspecified)	-19.7	67.5*	-5.9	5.3	-8.3	9.6	11.7*
O=C(CSc1nnc(SCc2ccccc2Cl)s1)N/N=C/c1ccc(C(=O)O)cc1	-0.3	49.2*	-16.2	-0.9	-13.0	60.4*	17.3*
COc1cccc(NC(=O)N2CC[C@@H]3[C@H]2c2cc(-c4cccc(C#N)c4)ccc2N(C)[C@@H]3CO)c1	8.1	10.8	nt	0.2	9.8	nt	nt
O=C(COC(=O)c1cccc(NS(=O)(=O)c2ccc(F)c(F)c2)c1)NC(=O)NC1CCCC1	-7.2	35.6*	6.9	1.8	-9.8	25.6	5.0*
O=[N+]([O-])c1cccc(-c2cc(-c3cc(Br)ccc3O)[nH]n2)c1	2.4	36.8*	-22.3	3.6	-23.1	27.0	16.4*
COc1cc([N+](=O)[O-])cc(/C=C2/SC(=S)N(Cc3ccccc3)C2=O)c1O	-107.2	78.8*	-80.1	21.1*	-157.2	95.0*	84.7*
CSc1nnc(-c2ccccc2N=Cc2c(C)[nH]n(-c3ccc4ccccc4c3)c2=O)c(=O)[nH]1	-14.7	67.7*	-15.9	0.0	-0.8	70.5*	32.4*	DNA CAG DR=9.19*
CS(=O)(=O)c1ccc2nc(NC(=O)Nc3cccc(Cl)c3)sc2c1	-55.6	71.3*	-29.8	-0.4	-20.1	63.3*	46.9*
O=C(C(=O)N1CCC(CNC(=O)c2ccccc2F)CC1)c1cc2ccccc2o1	3.4	2.0	nt	-2.9	3.9	nt	nt
CCCc1cc(=O)[nH]c(SCC(=O)NC2CCCc3ccccc32)n1 (stereo unspecified)	9.9	2.8	4.7	-4.5	-3.3	nt	nt
Cc1nn(-c2ccccc2)c(Cl)c1/C=N/Nc1nncc(=O)[nH]1	5.4	8.0	-5.2	-0.2	-2.1	nt	nt
CSc1nnc(N2C(=O)C(O)=C(C(=O)c3ccc(C)o3)C2c2ccc(C)cc2)s1 (stereo unspecified)	-7.1	39.0*	-12.0	13.6	-1.9	32.2	5.6*
Cc1ccc(S(=O)(=O)N2CCOCC2)cc1C(=O)Nc1ccc(S(=O)(=O)Nc2nccs2)cc1	4.2	38.6*	-2.5	0.5	0.3	26.1	11.6*
COc1ccc(-n2c(SCC(=O)Nc3ccc(S(=O)(=O)Nc4nccs4)cc3)nnc2-c2cccs2)cc1	-15.8	72.6*	nt	4.0	-26.9	71.6*	32.9*	DNA CAG DR=i
COc1cc([N+](=O)[O-])c(OC)cc1Nc1ccccc1C(=O)O	-2.9	6.4	nt	1.4	7.7	nt	nt
CSCCC(NC(=O)OCc1ccccc1)NC(=O)OCc1ccccc1	-8.9	-1.3	nt	2.8	-2.1	nt	nt
COc1ccc(N)cc1-n1cnnn1	2.8	-0.5	8.2	8.0	0.0	nt	nt
COc1ccc(-c2nnc(SCC(=O)Nc3ccc(S(=O)(=O)Nc4nccs4)cc3)n2-c2ccc(OC)cc2)cc1	-20.1	64.2*	nt	1.6	-28.4	57.9*	27.8*
CCCC1=NN2C(=N)/C(=C\c3ccc(SCc4ccco4)o3)C(=O)N=C2S1	nt	nt	-67.9	nt	nt	nt	nt
O=C(O)CC/C(=C\c1cccc(NC(=O)c2ccccc2Cl)c1)c1nc2ccccc2s1	-24.8	61.1*	-77.2	-2.5	-34.1	73.0*	26.6*	DNA CAG DR=i
CCCCCCCCCCCCN1[C@@H](CC(=O)O)c2cc(F)ccc2S1(=O)=O	-8.7	75.8*	-81.2	4.7	-8.6	67.8*	24.1*
c1ccc(OCc2nnc(SCc3nc4ccccc4[nH]3)n2-c2ccccc2)cc1	-0.1	2.2	nt	-2.9	2.8	nt	nt
Cc1ccc(C(=O)/C=C/c2cc(Br)cc(Br)c2O)o1	2.7	59.6*	-4.1	1.8	-25.7	45.9*	15.7*
O=C(CSc1nnc(-c2cccnc2)n1-c1ccc(Cl)cc1)Nc1ccc(S(=O)(=O)Nc2nccs2)cc1	-4.5	58.8*	nt	0.6	3.2	63.5*	22.2*
CCCc1cc(=O)[nH]c2nnc(SCC(=O)Nc3nccs3)n12	-2.1	1.1	-1.5	-4.5	-0.7	nt	nt

High-throughput results deposited in PubChem by The Scripps Research Institute Molecular Screening Center.
